Here are results for two molecules from ChEMBL document CHEMBL1140876, “Synthesis and antibacterial property of quinolines with potent DNA gyrase activity” (2009).

In brackets after ≈: the same amount, converted by molar mass. Activity calls are given as the source filed them. No cut-off for these calls is given here.

For assay [1], the system named is Klebsiella pneumoniae. As to the kind of experiment: Antimicrobial activity against Klebsiella pneumoniae at 10 ug after 24 hrs by disk diffusion method. It is filed as functional. Particulars: read-out: IZ. In outline:
(§1)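 Inoculum made in 0.85% saline against McFarland standard, swabbed evenly onto nutrient agar; sterile filter-paper discs set equidistant and loaded with equal volumes of drug at varying amounts; zone of inhibition measured after 24 h at 37 °C; ciprofloxacin reference.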

Assay [2] deals with Pseudomonas aeruginosa. In words: Antimicrobial activity against Pseudomonas aeruginosa at 5 ug after 24 hrs by disk diffusion method. It counts as functional. The conditions noted are these: read-out: IZ. In outline:
as §1
For orientation: In agar diffusion tests the substance spreads into inoculated agar from a disc or well.

The test system of assay [3] is Klebsiella pneumoniae. In words: Antimicrobial activity against Klebsiella pneumoniae at 5 ug after 24 hrs by disk diffusion method. It counts as functional. The conditions noted are these: read-out: IZ. In short, it runs like this: as §1
Assay [4] has as its system Bacillus subtilis. In words: Antimicrobial activity against Bacillus subtilis at 25 ug after 24 hrs by disk diffusion method. It counts as functional. The conditions noted are these: read-out: IZ. In outline: as §1
For assay [5], the system named is Escherichia coli. As to the kind of experiment: Antimicrobial activity against Escherichia coli by broth microdilution assay. It is filed as functional. In outline:
(§2)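 Broth microdilution per NCCLS 1997 in 96-well plate; final inoculum 10^5 cfu/mL; incubated 35.7 °C in air 18–20 h; MIC read as lowest concentration with no visible growth.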

Assay [6] concerns Klebsiella pneumoniae. As to the kind of experiment: Antimicrobial activity against Klebsiella pneumoniae at 25 ug after 24 hrs by disk diffusion method. It is filed as functional. The conditions noted are these: read-out: IZ. In outline: as §1
Assay [7] deals with Staphylococcus aureus. As to the kind of experiment: Antimicrobial activity against Staphylococcus aureus by broth microdilution assay. It is filed as functional. In short, it runs like this:
as §2

Assay [8] concerns Staphylococcus aureus. As to the kind of experiment: Antimicrobial activity against Staphylococcus aureus at 20 ug after 24 hrs by disk diffusion method. It is filed as functional. Particulars: read-out: IZ. In short, it runs like this: as §1
Assay [9] deals with Salmonella typhimurium. In words: Antimicrobial activity against Salmonella Typhimurium at 20 ug after 24 hrs by disk diffusion method. Particulars: Salmonella enterica, read-out: IZ. It is filed as functional, Salmonella enterica subsp. enterica serovar Typhimurium. In short, it runs like this: as §1
The nature of assay [10]: Inhibition of DNA gyrase assessed as conversion of relaxed pBR322 to supercoiled form. In short, it runs like this: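 Supercoiling in 15 µL reactions: gyrase assay buffer, 150 ng relaxed pBR322, 2–3 µL purified DNA gyrase, 3 h at 37 °C (E. coli); stopped with 50% glycerol/0.25% bromophenol blue; 1% agarose in 1× TBE pH 8.3, 90 V 3 h; ethidium bromide stain; supercoiled band brightness by densitometry. Ciprofloxacin comparator.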

Assay [11] relates to Bacillus subtilis. In words: Antimicrobial activity against Bacillus subtilis at 15 ug after 24 hrs by disk diffusion method. It counts as functional. Particulars: read-out: IZ. In outline: as §1
Assay [12] in a line: Inhibition of DNA gyrase assessed as pBR322 DNA relaxation at 5 uM. In outline: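 Relaxation without ATP: gyrase (60 nM) with supercoiled pBR322 DNA (6 nM) and drug at […] for 1 h at 37 °C; relaxation judged by gel. Ciprofloxacin, novobiocin and nalidixic acid comparators.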
Assay [13] has as its system Pseudomonas aeruginosa. In words: Antimicrobial activity against Pseudomonas aeruginosa at 20 ug after 24 hrs by disk diffusion method. It counts as functional. Particulars: read-out: IZ. In short, it runs like this: as §1
The test system of assay [14] is Klebsiella pneumoniae. In words: Antimicrobial activity against Klebsiella pneumoniae at 20 ug after 24 hrs by disk diffusion method. It is filed as functional. Particulars: read-out: IZ. In outline: as §1
Assay [15] has as its system Pseudomonas aeruginosa. As to the kind of experiment: Antimicrobial activity against Pseudomonas aeruginosa by broth microdilution assay. It counts as functional. In short, it runs like this:
as §2
In general terms: Broth dilution looks for growth in wells or tubes with falling amounts of substance.

In assay [16] the test system is Staphylococcus aureus. As to the kind of experiment: Antimicrobial activity against Staphylococcus aureus at 10 ug after 24 hrs by disk diffusion method. It is filed as functional. Particulars: read-out: IZ. In short, it runs like this: as §1
Assay [17] deals with Staphylococcus aureus. As to the kind of experiment: Antimicrobial activity against Staphylococcus aureus at 25 ug after 24 hrs by disk diffusion method. It counts as functional. Particulars: read-out: IZ. In outline:
as §1

Assay [18] has as its system Staphylococcus aureus. As to the kind of experiment: Antimicrobial activity against Staphylococcus aureus at 5 ug after 24 hrs by disk diffusion method. It counts as functional. The conditions noted are these: read-out: IZ. In short, it runs like this: as §1
In assay [19] the test system is Escherichia coli. In words: Antimicrobial activity against Escherichia coli at 20 ug after 24 hrs by disk diffusion method. It is filed as functional. Particulars: read-out: IZ. In outline:
as §1

Assay [20] deals with Pseudomonas aeruginosa. In words: Antimicrobial activity against Pseudomonas aeruginosa at 15 ug after 24 hrs by disk diffusion method. The conditions noted are these: read-out: IZ. It counts as functional. In outline:
as §1

Assay [21] concerns Pseudomonas aeruginosa. As to the kind of experiment: Antimicrobial activity against Pseudomonas aeruginosa at 10 ug after 24 hrs by disk diffusion method. It is filed as functional. Particulars: read-out: IZ. In outline: as §1
Assay [22] concerns Salmonella typhimurium. In words: Antimicrobial activity against Salmonella Typhimurium at 15 ug after 24 hrs by disk diffusion method. It is filed as functional, Salmonella enterica subsp. enterica serovar Typhimurium. The conditions noted are these: Salmonella enterica, read-out: IZ. In outline: as §1
For assay [23], the system named is Bacillus subtilis. As to the kind of experiment: Antimicrobial activity against Bacillus subtilis at 20 ug after 24 hrs by disk diffusion method. It is filed as functional. The conditions noted are these: read-out: IZ. In outline: as §1
The subject of a further assay is Salmonella typhi. As to the kind of experiment: Antimicrobial activity against Salmonella typhi by broth microdilution assay. It is filed as functional, Salmonella enterica subsp. enterica serovar Typhi. The conditions noted are these: Salmonella enterica. In outline: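 Broth microdilution in 96-well plates following the NCCLS 1997 protocol. Final inoculum was 10^5 cfu/mL, with a control organism run alongside. Plates were incubated at 35.7 °C in air for 18–20 h. MIC is the lowest concentration with no visible growth.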

Assay [24] relates to Bacillus subtilis. As to the kind of experiment: Antimicrobial activity against Bacillus subtilis by broth microdilution assay. It counts as functional. In short, it runs like this: as §2
The test system of assay [25] is Salmonella typhimurium. In words: Antimicrobial activity against Salmonella Typhimurium at 10 ug after 24 hrs by disk diffusion method. It counts as functional, Salmonella enterica subsp. enterica serovar Typhimurium. The conditions noted are these: Salmonella enterica, read-out: IZ. In outline: as §1
Assay [26] has as its system Escherichia coli. In words: Antimicrobial activity against Escherichia coli at 5 ug after 24 hrs by disk diffusion method. It is filed as functional. The conditions noted are these: read-out: IZ. In outline: as §1
In assay [27] the test system is Salmonella typhimurium. As to the kind of experiment: Antimicrobial activity against Salmonella Typhimurium at 25 ug after 24 hrs by disk diffusion method. It is filed as functional, Salmonella enterica subsp. enterica serovar Typhimurium. Particulars: Salmonella enterica, read-out: IZ. In outline: as §1
The subject of assay [28] is Salmonella typhimurium. As to the kind of experiment: Antimicrobial activity against Salmonella Typhimurium at 5 ug after 24 hrs by disk diffusion method. It is filed as functional, Salmonella enterica subsp. enterica serovar Typhimurium. Particulars: Salmonella enterica, read-out: IZ. In short, it runs like this: as §1
The subject of assay [29] is Staphylococcus aureus. As to the kind of experiment: Antimicrobial activity against Staphylococcus aureus at 15 ug after 24 hrs by disk diffusion method. It is filed as functional. The conditions noted are these: read-out: IZ. In outline:
as §1

The subject of assay [30] is Escherichia coli. In words: Antimicrobial activity against Escherichia coli at 25 ug after 24 hrs by disk diffusion method. It counts as functional. Particulars: read-out: IZ. In outline:
as §1

Assay [31] deals with Pseudomonas aeruginosa. As to the kind of experiment: Antimicrobial activity against Pseudomonas aeruginosa at 25 ug after 24 hrs by disk diffusion method. It counts as functional. The conditions noted are these: read-out: IZ. In short, it runs like this: as §1
The subject of assay [32] is Klebsiella pneumoniae. In words: Antimicrobial activity against Klebsiella pneumoniae by broth microdilution assay. It is filed as functional. In outline:
as §2

In assay [33] the test system is Escherichia coli. As to the kind of experiment: Antimicrobial activity against Escherichia coli at 15 ug after 24 hrs by disk diffusion method. It is filed as functional. The conditions noted are these: read-out: IZ. In short, it runs like this:
as §1

The subject of assay [34] is Escherichia coli. In words: Antimicrobial activity against Escherichia coli at 10 ug after 24 hrs by disk diffusion method. It counts as functional. The conditions noted are these: read-out: IZ. In short, it runs like this:
as §1

Assay [35] concerns Klebsiella pneumoniae. In words: Antimicrobial activity against Klebsiella pneumoniae at 15 ug after 24 hrs by disk diffusion method. It is filed as functional. The conditions noted are these: read-out: IZ. In outline:
as §1

Assay [36] can be described thus: Inhibition of DNA gyrase assessed as pBR322 DNA relaxation at 2.5 uM. In short, it runs like this:
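Gyrase (60 nM) was incubated with supercoiled pBR322 DNA (6 nM) and increasing compound concentrations (0, 0.1, 0.25, 0.5, 2.5) without ATP for 1 h at 37 °C. Relaxation of the supercoiled DNA was evaluated.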

As a reminder, the MIC50 is the lowest concentration that inhibits either 50% of growth or 50% of the strains tested, depending on the study. High values mean lower susceptibility, low ones higher susceptibility. In general, MIC90 refers to an inhibitory concentration at the 90% level, which refers to growth in some studies and to a panel of isolates in others. Lower therefore signals higher susceptibility. `O=C1c2ccccc2C(=O)C12Nc1ccc(Br)cc1[C@H]1OCCC[C@H]12`: the zone of inhibition at 10 µg/disc in the assay on Klebsiella pneumoniae [1] worked out at 10 mm; in the assay with Staphylococcus aureus [16] it was 9 mm; in the assay on Pseudomonas aeruginosa [21], 14 mm; in the assay on Salmonella typhimurium [25] it was 10 mm; in the assay on Escherichia coli [34] it was 9 mm. The zone of inhibition at 5 µg/disc with Pseudomonas aeruginosa [2] turned out to be 10 mm; in the assay with Klebsiella pneumoniae [3] it was 8 mm; in the assay with Staphylococcus aureus [18] it was 8 mm; in the assay on Escherichia coli [26] it was 8 mm; in the assay on Salmonella typhimurium [28], 8 mm. Moreover, the zone of inhibition at 25 µg/disc in the assay with Bacillus subtilis [4] amounted to 10 mm; with Klebsiella pneumoniae [6] it was 16 mm; in the assay on Staphylococcus aureus [17], 14 mm; in the assay with Salmonella typhimurium [27], 16 mm; with Escherichia coli [30] it was 13 mm; with Pseudomonas aeruginosa [31] it was 23 mm. For the same molecule, the MIC50 amounted to 2 µg/mL (≈ 5.02 µM) against Escherichia coli [5]; 64 µg/mL (≈ 161 µM) against Staphylococcus aureus [7]; 1 µg/mL (≈ 2.51 µM) in the assay with Pseudomonas aeruginosa [15]; 1.64 µg/mL (≈ 4.12 µM) against Salmonella typhi; 5 µg/mL (≈ 12.6 µM) in the assay on Bacillus subtilis [24]; 0.25 µg/mL (≈ 0.628 µM) with Klebsiella pneumoniae [32]. For the same molecule, the MIC90 against Escherichia coli [5] turned out to be 4 µg/mL (≈ 10 µM); in the assay on Staphylococcus aureus [7] it was 64 µg/mL (≈ 161 µM); against Pseudomonas aeruginosa [15] it was 8 µg/mL (≈ 20.1 µM); against Salmonella typhi it was 2.5 µg/mL (≈ 6.28 µM); with Bacillus subtilis [24] it was 5 µg/mL (≈ 12.6 µM); in the assay with Klebsiella pneumoniae [32], 4 µg/mL (≈ 10 µM). The zone of inhibition at 20 µg/disc amounted to 12 mm with Staphylococcus aureus [8]; 14 mm with Salmonella typhimurium [9]; 20 mm in the assay with Pseudomonas aeruginosa [13]; 14 mm with Klebsiella pneumoniae [14]; 12 mm in the assay with Escherichia coli [19]; 9 mm in the assay on Bacillus subtilis [23]. In addition, the result in assay [10] was Active. For the same molecule, the zone of inhibition at 15 µg/disc with Bacillus subtilis [11] stood at 8 mm; with Pseudomonas aeruginosa [20], 16 mm; with Salmonella typhimurium [22] it was 13 mm; with Staphylococcus aureus [29], 10 mm; in the assay with Escherichia coli [33] it was 10 mm; in the assay with Klebsiella pneumoniae [35], 13 mm. In [12], the result was inactive.

With `CCn1cc(C(=O)O)c(=O)c2ccc(C)nc21`, the result in assay [10] and in assay [36] was Active.
